Shown are actives, neighbours in structure and some others; about 1.3% of the full set was active somewhere.
Mac1 fbg enh: enhancers of human CD11b/CD18 binding to fibrinogen | K562 CD11b/CD18 adhesion to fibrinogen, ATPlite luminescence | P05107+P11215 | 0.07% of 93,000 active | activation, % at 10 µM;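 active = 10 µM primary screen giving 50% or more activity, confirmed by 40% or more on retest at that dose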
Target sequence (P05107 whole entry, looked up, other chains not shown): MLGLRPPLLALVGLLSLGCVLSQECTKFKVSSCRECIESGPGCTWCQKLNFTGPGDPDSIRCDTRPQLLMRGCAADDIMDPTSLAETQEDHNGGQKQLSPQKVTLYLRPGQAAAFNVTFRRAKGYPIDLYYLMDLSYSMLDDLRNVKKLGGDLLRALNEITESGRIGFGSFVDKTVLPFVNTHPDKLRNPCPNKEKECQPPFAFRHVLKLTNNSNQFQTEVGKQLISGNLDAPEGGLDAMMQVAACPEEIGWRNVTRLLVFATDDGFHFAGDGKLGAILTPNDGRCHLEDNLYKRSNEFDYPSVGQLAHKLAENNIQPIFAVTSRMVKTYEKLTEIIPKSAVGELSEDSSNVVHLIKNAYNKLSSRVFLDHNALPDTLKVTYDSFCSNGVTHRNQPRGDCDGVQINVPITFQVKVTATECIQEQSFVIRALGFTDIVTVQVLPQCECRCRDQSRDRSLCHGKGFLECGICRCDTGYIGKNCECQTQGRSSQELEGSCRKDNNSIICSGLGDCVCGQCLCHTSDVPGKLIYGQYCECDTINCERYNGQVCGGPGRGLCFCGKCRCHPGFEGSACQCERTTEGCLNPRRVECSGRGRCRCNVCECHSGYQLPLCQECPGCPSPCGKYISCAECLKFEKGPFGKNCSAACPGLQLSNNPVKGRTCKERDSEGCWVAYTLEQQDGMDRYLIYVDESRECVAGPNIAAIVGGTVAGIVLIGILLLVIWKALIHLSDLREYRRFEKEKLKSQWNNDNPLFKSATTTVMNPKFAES
EphB4 ephrin blk: blocks human EphB4 binding to ephrin-B2; inhibition, % at 7 µM; AID 720; 0.15% of 97,000 active; EphB4 LBD / TNYL-RAW-Alexa532 peptide, fluorescence polarization;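 active = inhibition above the screen-wide mean inhibition plus 3 SD, cut at about 15% in these data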;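 also: 0% = DMSO wells and 100% = excess unlabeled TNYL-RAW peptide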
Mac1 fbg inh: CD11b/CD18-fibrinogen binding inhibition. 0.54% of 93,000 active. AID 1497. K562 CD11b/CD18 adhesion to fibrinogen, ATPlite luminescence; Mn2+ added to activate the integrin. inhibition, % at 10 µM;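 active = primary inhibition of 50% or more at 10 µM, then 40% or more on retest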
Rev-RRE block: disrupts HIV-1 Rev binding to RRE RNA; P05866; Rev peptide-RRE RNA binding, FRET; inhibition, % at 8 µM; 0.79% of 97,000 active; AID 704;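 active = inhibition above the screen-wide mean plus 3 SD, cut at about 35% in these data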;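 also: 0% = median DMSO wells and 100% = median Neomycin B control wells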
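Probe or stimulus: fluorescein-Rev peptide as binding partner; assay system: Cy5-tagged RRE RNA duplex with fluorescein-tagged Rev peptide; timing: 5 min compound–RNA preincubation, then 15 min with peptide, 25 °C; medium: HEPES pH 7.5 buffer with KCl, MgCl2, NaCl and EDTA; signal: fluorescein-to-Cy5 FRET, 480 nm excitation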
Smad3 FoxH1 inh: Smad3 (human) transcription factor binding inhibition; P84022; TR-FRET Smad3/Dy647-FoxH1 peptide binding, europium anti-His; inhibition, % at 25 µM; 0.29% of 88,000 active; AID 630;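 active = compounds that reduce the energy-transfer binding signal between the protein and its labelled peptide by more than half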;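 also: 0% = Smad3 plus labelled peptide maximal FRET and 100% = peptide-only background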
Phagocyt inh: macrophage phagocytosis inhibition | J774A.1 macrophage IgG-bead phagocytosis, imaging | inhibition, % at 5 µM | 0.07% of 110,000 active | AID 1029;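 active = inhibition above the mean of the plate negative controls plus 5 SD, cut at about 13% in these data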;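 also: phagocytic index as fraction of beads internalized from green versus red external bead signal; plate controls were DMSO negative control for no effect and cytochalasin-D positive control for full effect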
* marks the source's active call; other numbers are inactive results; [ ] = remark or other dose.

O=S(=O)(O)/C(=C\c1ccccc1)c1ccccc1 (tested in a mixture with another compound) was read as Smad3 FoxH1 inh 12.
CCC(=NCCOc1ccc(Cl)cc1)c1c(O)n(C)c(=O)n(C)c1=O was read as Mac1 fbg enh -11, EphB4 ephrin blk 4, Mac1 fbg inh 94, Rev-RRE block 18, Smad3 FoxH1 inh 2 and Phagocyt inh -1.
`Nc1nc(N)c(N=Nc2ccc([As](=O)(O)O)cc2)c(=O)[nH]1` gave Smad3 FoxH1 inh 21.
CCN(CC)c1ccc(C=C2C(=O)N(C)C(=S)N(C)C2=O)o1 was read as Phagocyt inh -4.
Screening O=C(O)CN1CCN(CC(=O)O)CC(=O)[O][Hg][O]C(=O)C1 returned Smad3 FoxH1 inh 0.
`CC(C)N1C(=O)/C(=C/C=C/c2ccco2)C(=O)N(Cc2ccco2)C1=O` gave Mac1 fbg enh 2, EphB4 ephrin blk -5, Mac1 fbg inh 11, Rev-RRE block 53* and Phagocyt inh -1.
For CN1C(=O)C(=Cc2ccc(N3CCCCC3)o2)C(=O)N(C)C1=S the results were EphB4 ephrin blk -3 and Rev-RRE block 121*[fluorescence artefact?].
`O=C(O)C[C@H]1OCC=C2CN3CC[C@]45C6=CC(=O)C(=O)C([N+](=O)[O-])=C6N[C@H]4[C@H]1[C@H]2C[C@H]35` gave Smad3 FoxH1 inh 58*.
Screening CCn1nc(-c2cccs2)nc2c(=O)n(C)c(=O)nc1-2 returned Mac1 fbg enh -1, Mac1 fbg inh 63* and Phagocyt inh -2.
`C/C(N[O-])=C(\C)[N+]([O-])=[Rh][Cl].CC(=N\[O-])/C(C)=N/[O-].c1ccc([PH+](c2ccccc2)c2ccccc2)cc1` gave Smad3 FoxH1 inh -1.
`CCN1/C(=C\C=C\C2=[N+](CC)c3ccccc3C2(C)C)C(C)(C)c2ccccc21` gave Mac1 fbg enh -6, EphB4 ephrin blk -88, Mac1 fbg inh 97*, Rev-RRE block 57*[fluorescence artefact?], Smad3 FoxH1 inh 0 and Phagocyt inh active[artifact].
`C=CCn1c(=O)c(C=Nc2cccc([N+](=O)[O-])c2)c(O)n(CCCC)c1=O` gave EphB4 ephrin blk 4 and Rev-RRE block 45*.
`C1C[C@@H]2CN(CCCN3CCOCC3)[C@H](C1)O2` gave Smad3 FoxH1 inh 4.
`CCC(=NCCc1c[nH]c2ccccc12)c1c(O)n(C)c(=O)n(C)c1=O` gave Mac1 fbg enh -5, EphB4 ephrin blk 4, Mac1 fbg inh 79*, Rev-RRE block 5, Smad3 FoxH1 inh 0 and Phagocyt inh 0.
Screening Nc1nc(N)c(N=Nc2ccc([As](=O)(O)O)c(O)c2)c(N)n1 returned Smad3 FoxH1 inh 84*.
For Nc1cc[c]([Hg])cc1.Nc1nc2c(ncn2[C@H]2O[C@H](CO)[C@@H](O)[C@@H]2O)c(=[SH+])[nH]1 the results were Smad3 FoxH1 inh 73*.
For CCC1=C(C[C@H]2NCCc3cc(OC)c(OC)cc32)C[C@H]2c3ccccc3CCN2C1 the results were Smad3 FoxH1 inh -5.
`N#CCCCC[N+]12CN3CN(CN(C3)C1)C2` gave Smad3 FoxH1 inh 13.
Screening CCn1c(O)c(C=Nc2ccc(N3CCOCC3)cc2)c(=O)n(CC)c1=S returned Mac1 fbg enh 6, EphB4 ephrin blk 16*, Mac1 fbg inh 8, Rev-RRE block 98*[fluorescence artefact?] and Phagocyt inh 2.
CC(C)=C[C@H]1[C@H](C(=O)OCc2cc3c(cc2Cl)OCO3)C1(C)C was read as Smad3 FoxH1 inh -3.
O=C(O)[C@@H]1[C@H](C(=O)O)[C@]2(Cl)C(Cl)=C(Cl)[C@@]1(Cl)C2(Cl)Cl was read as Smad3 FoxH1 inh 16.
`COc1cc2c(cc1OC)[C@@]13CCN4C=C5CCO[C@H]6CC(=O)N2[C@H]1[C@H]6[C@H]5C[C@H]43` gave Smad3 FoxH1 inh 9.
For O=[As](O)(O)c1ccc(N=Nc2ccc([As](=O)(O)O)cc2)cc1 the results were Smad3 FoxH1 inh -4.
`CCCNC(=O)c1c(N)n(CC2CCCO2)c2nc3ccccc3nc12` (stereo not drawn) gave Mac1 fbg enh 1, EphB4 ephrin blk 5, Mac1 fbg inh 15, Rev-RRE block 13, Smad3 FoxH1 inh 61* and Phagocyt inh 0.
Screening N[C@H](Cc1c[nH]c2ccccc12)P(=O)(O)O returned Smad3 FoxH1 inh 1.
CCN(CC)c1ccc(N=Cc2c(O)n(-c3ccccc3C)c(=O)[nH]c2=O)cc1 was read as Mac1 fbg enh 12, EphB4 ephrin blk -1, Mac1 fbg inh -19, Rev-RRE block 66*, Smad3 FoxH1 inh 5 and Phagocyt inh -1.
CCOc1ccccc1-n1c(O)c(C=Nc2ccc(N(CC)CC)cc2)c(=O)[nH]c1=O was read as Mac1 fbg enh 2, Mac1 fbg inh -6, Smad3 FoxH1 inh -7 and Phagocyt inh 0.
`CCOc1ccc(-n2c(O)c(C=Nc3ccc(N(CC)CC)cc3)c(=O)[nH]c2=O)cc1` gave Mac1 fbg enh 3, EphB4 ephrin blk 3, Mac1 fbg inh -25, Rev-RRE block 71*, Smad3 FoxH1 inh -2 and Phagocyt inh 1.
For Cc1c(C(=O)N2CCC3(CC2)OCCO3)oc2ccccc12 the results were Mac1 fbg enh 0, EphB4 ephrin blk -2, Mac1 fbg inh -32, Rev-RRE block -3, Smad3 FoxH1 inh 0 and Phagocyt inh 3.
For CC1=C(C(=O)N2CCC3(CC2)OCCO3)C2(CCC(C)CC2)OC1=O (stereo not drawn) the results were EphB4 ephrin blk 20*, Rev-RRE block 4, Smad3 FoxH1 inh 4 and Phagocyt inh 0.
Screening Cc1c(C(=O)N2CCC3(CC2)OCCO3)oc2ccc(S(=O)(=O)N3CCOCC3)cc12 returned Mac1 fbg enh -2, EphB4 ephrin blk 8, Mac1 fbg inh -30, Rev-RRE block 5, Smad3 FoxH1 inh 67* and Phagocyt inh 0.
`CN(C)[C@@H]1C(=O)C(C(N)=O)=C(O)[C@]2(O)C(=O)C3=C(O)c4c(O)cccc4[C@](C)(O)[C@H]3C[C@@H]12` gave Smad3 FoxH1 inh 96*.
CCOc1ccc(N=Cc2c(O)n(C(C)(C)C)c(=O)[nH]c2=O)cc1 was read as Mac1 fbg enh 2, EphB4 ephrin blk -1, Mac1 fbg inh 8, Rev-RRE block 6 and Smad3 FoxH1 inh -5.
`CN(C)CS/C(N)=N/[C@H](O)C(Cl)(Cl)Cl` gave Smad3 FoxH1 inh 54*.
C[C@@H]1O[C@H](O[C@H]2C[C@@H](O)[C@]3(CO)[C@@H]4[C@@H](O)C[C@]5(C)[C@@H](C6=CC(=O)OC6)CC[C@@]5(O)[C@H]4CC[C@@]3(O)C2)[C@@H](O)[C@H](O)[C@H]1O was read as Smad3 FoxH1 inh 1.

Source: PubChem BioAssay
